Experimental data from paper PMC7114156 (Antiviral Research, 2009).

Experiments:
adenovirus type 5 = assay: Adenovirus assay: adenovirus-5 replication in HFF cells, viral DNA by qPCR; type: cell-based; conditions: read-out: EC50, adenovirus replication; data not shown
IM9 cells [1] = assay: Growth of IM9 cell line; type: cell-based, human; conditions: read-out: EC50, growth of IM9 cells; data not shown
MT4 cells [2] = assay: Growth of MT4 cell line; type: cell-based, human; conditions: read-out: EC50, growth of MT4 cells; data not shown
episomal HPV-16 DNA = assay: Hybrid capture assay for HPV16 DNA in W12-20850 cells; type: cell-based; conditions: read-out: EC50, reduction of HPV DNA; W12 cells; data not shown
Procedure, shortened: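 W12-20850 cells seeded at 7.5 × 10^3/well onto compound (100 to 0.001 μM), 4 days at 37 °C, 5% CO2. MTS growth read, then same cells lysed in 0.2N NaOH/1% Igepal. Episomal HPV-16 DNA measured by hybrid capture: 90 °C 6.5 min, 42 °C overnight, anti-digoxigenin HRP, chemiluminescence. HPV DNA/MTS ratio expressed as % of untreated control. Fit to modified Hill equation.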

W12-20850 cells = assay: Growth of W12-20850 cells, MTS; type: cell-based, human; conditions: read-out: EC50, inhibition of growth of W12 cells; data not shown
Procedure, shortened: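 For the time course, test compound was added at time zero to cells growing in 96-well plates. Growth was followed as rate of MTS reduction over 3 days from day zero, with untreated controls alongside.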

IM9 cells [3] = assay: Apoptosis assay; type: cell-based, human; conditions: IM9, 20 h exposure
Procedure, shortened: (§1)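 Apoptosis read as cytoplasmic histone-associated DNA fragments with a Cell Death Detection ELISA kit. Exposure was 20 h for IM9 and MT4 and 40 h for W12 and U937. A405 was read kinetically at 30 °C, and the rate per hour came from linear regression of the linear portion. A Fas-activating antibody was the positive control.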

MT4 cells [4] = assay: Apoptosis assay; type: cell-based, human; conditions: MT4, 20 h exposure
Procedure, shortened: as §1

W12 cells = assay: Apoptosis assay; type: cell-based, human; conditions: W12, 40 h exposure
Procedure, shortened: as §1

U937 cells = assay: Apoptosis assay; type: cell-based, human; conditions: U937, 40 h exposure
Procedure, shortened: as §1

## O=C(N[C@H]1CCCc2c1[nH]c1ccc(Cl)cc21)c1ccccn1 [GSK984]
Adenovirus type 5
  EC50: > 10 µM
IM9 cells [1]
  EC50: 13 µM
MT4 cells [2]
  EC50: 35 µM
Episomal HPV-16 DNA
  EC50: 6.9 ± 0.68 µM
W12-20850 cells
  EC50: 17 ± 3.6 µM
IM9 cells [3]
  Apoptosis: did not induce apoptosis
MT4 cells [4]
  Apoptosis: did not induce apoptosis
W12 cells
  Apoptosis: did not induce apoptosis
U937 cells
  Apoptosis: did not induce apoptosis
